Experimental data published in PMC10692477 (Acta Pharmaceutica Sinica. B, 2023).

Assays:
[1] = target: T1, AXL kinase (Homo sapiens, UniProt P30530); test: AXL kinase inhibition, ELISA; format: biochemical; settings: IC50 AXL kinase, ELISA; mean ± SD of two independent experiments
T1 sequence (P30530 26-894): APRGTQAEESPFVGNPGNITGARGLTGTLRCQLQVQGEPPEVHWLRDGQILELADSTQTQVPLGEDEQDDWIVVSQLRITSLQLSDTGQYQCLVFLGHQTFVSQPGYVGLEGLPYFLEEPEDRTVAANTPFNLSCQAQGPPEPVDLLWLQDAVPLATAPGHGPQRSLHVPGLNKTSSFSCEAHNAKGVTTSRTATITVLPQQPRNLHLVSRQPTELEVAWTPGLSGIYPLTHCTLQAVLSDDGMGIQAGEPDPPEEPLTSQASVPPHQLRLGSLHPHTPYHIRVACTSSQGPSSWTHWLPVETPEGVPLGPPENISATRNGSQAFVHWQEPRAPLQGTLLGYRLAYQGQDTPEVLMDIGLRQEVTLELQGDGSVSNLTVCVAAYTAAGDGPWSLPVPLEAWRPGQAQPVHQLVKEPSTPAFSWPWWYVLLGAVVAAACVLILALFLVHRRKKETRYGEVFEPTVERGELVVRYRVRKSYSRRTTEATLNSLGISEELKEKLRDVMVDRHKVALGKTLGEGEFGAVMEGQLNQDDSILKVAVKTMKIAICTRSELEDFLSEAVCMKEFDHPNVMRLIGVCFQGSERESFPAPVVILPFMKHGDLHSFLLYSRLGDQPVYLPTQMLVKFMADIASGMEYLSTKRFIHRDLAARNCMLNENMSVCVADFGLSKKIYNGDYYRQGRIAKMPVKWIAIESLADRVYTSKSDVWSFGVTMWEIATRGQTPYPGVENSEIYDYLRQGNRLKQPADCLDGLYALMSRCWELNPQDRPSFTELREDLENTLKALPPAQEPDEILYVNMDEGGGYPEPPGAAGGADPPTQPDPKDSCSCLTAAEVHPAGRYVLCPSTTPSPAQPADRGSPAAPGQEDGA

[2] = test system: BaF3/TEL-AXL cells; test: BaF3/TEL-AXL cell viability; format: cell-based; settings: 48 h, read-out: IC50 Cell viability
[3] = target: c-Met kinase (Homo sapiens, UniProt P08581); test: c-Met kinase inhibition, ELISA; format: biochemical
c-Met kinase, sequence (P08581 25-1390): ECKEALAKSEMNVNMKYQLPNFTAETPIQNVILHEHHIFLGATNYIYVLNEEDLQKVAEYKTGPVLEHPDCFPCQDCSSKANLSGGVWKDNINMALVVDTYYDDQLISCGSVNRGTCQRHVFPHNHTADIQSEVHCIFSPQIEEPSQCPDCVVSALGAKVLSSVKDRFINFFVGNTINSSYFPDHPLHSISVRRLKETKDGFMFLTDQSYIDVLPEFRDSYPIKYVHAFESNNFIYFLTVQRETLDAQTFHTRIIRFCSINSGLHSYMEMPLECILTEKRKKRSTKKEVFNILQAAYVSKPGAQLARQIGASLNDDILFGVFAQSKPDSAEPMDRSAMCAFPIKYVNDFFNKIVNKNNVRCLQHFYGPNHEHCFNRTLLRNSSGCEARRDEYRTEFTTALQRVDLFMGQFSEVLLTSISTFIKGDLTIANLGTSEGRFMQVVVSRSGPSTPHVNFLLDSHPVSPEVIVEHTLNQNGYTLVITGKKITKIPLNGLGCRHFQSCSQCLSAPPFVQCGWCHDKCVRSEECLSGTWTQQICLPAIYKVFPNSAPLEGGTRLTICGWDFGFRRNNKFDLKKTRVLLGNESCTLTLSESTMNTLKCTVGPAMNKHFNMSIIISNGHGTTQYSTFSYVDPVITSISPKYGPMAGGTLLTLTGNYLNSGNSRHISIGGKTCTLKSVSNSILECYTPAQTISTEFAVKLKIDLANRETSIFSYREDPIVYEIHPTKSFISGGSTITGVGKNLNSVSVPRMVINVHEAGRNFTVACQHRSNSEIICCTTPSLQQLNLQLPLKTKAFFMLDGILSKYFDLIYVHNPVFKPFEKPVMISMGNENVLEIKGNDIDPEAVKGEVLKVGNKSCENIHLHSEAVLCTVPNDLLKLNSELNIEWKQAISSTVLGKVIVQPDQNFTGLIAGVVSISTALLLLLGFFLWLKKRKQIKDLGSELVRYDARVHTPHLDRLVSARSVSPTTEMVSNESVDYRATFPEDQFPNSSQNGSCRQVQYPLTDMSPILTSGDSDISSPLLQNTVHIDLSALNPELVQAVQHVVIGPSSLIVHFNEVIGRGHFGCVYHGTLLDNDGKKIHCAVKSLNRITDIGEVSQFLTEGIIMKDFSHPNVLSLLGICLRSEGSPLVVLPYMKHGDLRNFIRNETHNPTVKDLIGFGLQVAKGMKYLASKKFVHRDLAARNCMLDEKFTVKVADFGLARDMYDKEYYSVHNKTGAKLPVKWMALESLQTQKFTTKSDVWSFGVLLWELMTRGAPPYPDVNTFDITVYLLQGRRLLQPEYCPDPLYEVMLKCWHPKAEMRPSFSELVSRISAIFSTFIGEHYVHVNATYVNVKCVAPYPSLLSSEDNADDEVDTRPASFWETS
Procedure, shortened: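 c-Met inhibition was measured by an ELISA-based kinase assay following a previously reported method. IC50 values were calculated from inhibition curves with a modified 4-parameter logistic model, from at least two separate experiments.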

[4] = test system: EBC-1 cells; test: EBC-1 cell viability; format: cell-based; settings: Homo sapiens, EBC-1, 72 h, read-out: IC50 viability of EBC-1 cells
Procedure, shortened: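 EBC-1 cells were seeded at low density in growth medium and incubated overnight. They were then treated with graded concentrations of the test compound for 72 h. Viability was read by CCK-8, and IC50 was obtained by four-parameter concentration–response curve fitting.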

[5] = Pharmacokinetics in ICR mice; format: in vivo; settings: mouse, serum
[6] = test system: AXL phosphorylation; test: Intratumoral AXL phosphorylation, immunoblotting of tumor tissues; format: in vivo, nude mice; settings: tumor tissues 1 h after last dosage; 4 and 20 mg/kg groups
[7] = test system: SNU449 cells; test: GAS6-stimulated SNU449 cell invasion; format: cell-based; settings: 20 nmol/L, GAS6 500 ng/mL, 24 h
Procedure, shortened: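 SNU449 cells were seeded in top chambers with matrigel-coated membrane inserts. The lower chamber held serum-free medium with GAS6 500 ng/mL, and the test compound was added to both sides. After 24 h, non-invading cells were removed. Invaded cells were fixed in 90% ethanol for 1 h, stained with 0.1% crystal violet for 15 min at room temperature, and imaged.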

[8] = test system: NCI-H1299 cells; test: GAS6-stimulated NCI-H1299 cell migration; format: cell-based; settings: 20 nmol/L, GAS6 500 ng/mL, 24 h
Procedure, shortened: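 NCI-H1299 cells (1.5 × 10^5 per well) in serum-free medium were placed in Transwell inserts with 8 μm pores. The lower chamber held serum-free medium with GAS6 500 ng/mL, and the test compound was added to both sides of the membrane. After 24 h, non-migrated cells were swabbed off. Migrated cells were fixed in 90% ethanol for 1 h, stained with 0.1% crystal violet for 15 min at room temperature, and imaged by microscopy.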

[9] = test system: NCI-H1299 cells; test: NCI-H1299 cell wound healing assay; format: cell-based; settings: NCI-H1299, GAS6 500 ng/mL, 24 h
Procedure, shortened: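 NCI-H1299 monolayers were scratched, then given GAS6 500 ng/mL alone or with graded concentrations of the test compound for 24 h. Wound closure was imaged at 0 and 24 h, in triplicate.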

[10] = test system: NCI-H1299 cells; test: NCI-H1299 cell viability under GAS6; format: cell-based; settings: same conditions as cell motility; GAS6 500 ng/mL, 24 h
Procedure, shortened: (§1)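 NCI-H1299 or SNU449 cells were seeded at low density in growth medium and incubated overnight. They were then stimulated with GAS6 500 ng/mL and treated with graded concentrations of the test compound for 24 h. Viability was read by CCK-8.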

[11] = test system: SNU449 cells; test: SNU449 cell viability under GAS6; format: cell-based; settings: same conditions as cell motility; GAS6 500 ng/mL, 24 h
Procedure, shortened: as §1

[12] = test system: E-cadherin expression; test: E-cadherin expression in GAS6-stimulated NCI-H1299 cells, immunoblotting; format: cell-based; settings: NCI-H1299, GAS6 500 ng/mL, 48 h
[13] = test system: AXL signaling pathway; test: AXL signaling in BaF3/TEL-AXL cells, Western blot; format: cell-based; settings: 1 h
Procedure, shortened: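 BaF3/TEL-AXL cells in exponential growth were exposed to the test compound at the indicated concentrations for 1 h. Cells were lysed in 1× SDS sample buffer, run on 10% SDS-PAGE and transferred to nitrocellulose.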

[14] = test system: AXL signaling pathway; test: GAS6-stimulated AXL signaling in NCI-H1299 cells, Western blot; format: cell-based; settings: NCI-H1299, 1 h treatment, GAS6 500 ng/mL 15 min
Procedure, shortened: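 NCI-H1299 cells in exponential growth were serum-deprived for 24 h, then given the test compound for 1 h and stimulated with GAS6 500 ng/mL for 15 min. Lysis was in 1× SDS sample buffer, followed by 10% SDS-PAGE and nitrocellulose transfer.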

[15] = test system: other 55 tested kinases; test: Kinase selectivity panel of 62 kinases; format: biochemical, human; settings: 100 nmol/L
[16] = test system: BaF3/TEL-AXL mouse xenograft; test: BaF3/TEL-AXL cell-derived mouse xenograft model

IC50 [1]: 3.5 ± 0.8 nM
IC50 [2]: 1.5 ± 0.4 nM
IC50 [3]: 17.3 nM
AUC(0-inf) ([5]; iv, 5 mg/kg): 21600 ng·h/mL
AUC(0-t) ([5]; iv, 5 mg/kg): 20500 ng·h/mL
clearance ([5]; iv, 5 mg/kg): 3.86 mL/min/kg
half-life ([5]; iv, 5 mg/kg): 1.67 h
AUC(0-inf) ([5]; po, 10 mg/kg): 14900 ng·h/mL
AUC(0-t) ([5]; po, 10 mg/kg): 14800 ng·h/mL
Cmax ([5]; po, 10 mg/kg): 2300 ng/mL
Tmax ([5]; po, 10 mg/kg): 1 h
bioavailability ([5]; po, 10 mg/kg): 36.1%
half-life ([5]; po, 10 mg/kg): 2.94 h
Inhibition rate, other 55 tested kinases [15]: less than 50%
SMILES: COc1cc2nccc(Oc3ccc(NC(=O)c4c5n(n(-c6ccc(F)cc6)c4=O)CCCC5)cc3)c2cc1OC [Compound 59]
IC50 [4]: 535 nM
intratumoral AXL phosphorylation (p-AXL) [6]: robust inhibitions
SNU449 cell invasion [7]: significant inhibition
NCI-H1299 cell migration [8]: significant reduction
GAS6-accelerated wound healing [9]: obviously inhibited
cell viability of NCI-H1299 cells [10]: no significant inhibitory effects
cell viability of SNU449 cells [11]: no significant inhibitory effects
GAS6-induced downregulation of E-cadherin expression [12]: significantly reversed
p-ERK [13]: a bit weaker inhibtion
phosphorylation of AKT [13]: dose-dependently inhibited
phosphorylation of AXL [13]: dose-dependently inhibited
phosphorylation of STAT3 [13]: dose-dependently inhibited
p-AKT level [14]: significantly inhibited
p-ERK [14]: marginally inhibited
p-STAT3 level [14]: significantly inhibited
phosphorylation of AXL induced by GAS6 [14]: significantly inhibited
TGI ([16]; 20 mg/kg po qd, 7 consecutive days): 89.4%
body weight of tumor-bearing mice during the treatment ([16]; 4 and 20 mg/kg po qd): no significant body weight loss
